Measurements from ChEMBL document CHEMBL1641377, “Discovery of novel, potent, selective, and orally active human glucagon receptor antagonists containing a pyrazole core” (Bioorg Med Chem Lett, 2011).
The source made the active and inactive calls. The calls are words filed in the database; no cut-off is given here.

Legend:
Glucagon receptor [1] = target: T1, Glucagon receptor (Homo sapiens, UniProt P47871); assay: Displacement of [125I]glucagon from human GCGR expressed in CHO cells; assay type: cell-based
How it was run: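 Binding inhibition of 125I-glucagon to human GCGR expressed in CHO cell membranes; IC50 reported, n given where replicated.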

[2] = target: T2, Gastric inhibitory polypeptide receptor (Homo sapiens) (UniProt P48546); assay: Antagonist activity at human GIPR expressed in CHO cells assessed as inhibition of glucagon-induced cAMP accumulation at 10 uM; assay type: functional, cell-based
T2 sequence (whole entry): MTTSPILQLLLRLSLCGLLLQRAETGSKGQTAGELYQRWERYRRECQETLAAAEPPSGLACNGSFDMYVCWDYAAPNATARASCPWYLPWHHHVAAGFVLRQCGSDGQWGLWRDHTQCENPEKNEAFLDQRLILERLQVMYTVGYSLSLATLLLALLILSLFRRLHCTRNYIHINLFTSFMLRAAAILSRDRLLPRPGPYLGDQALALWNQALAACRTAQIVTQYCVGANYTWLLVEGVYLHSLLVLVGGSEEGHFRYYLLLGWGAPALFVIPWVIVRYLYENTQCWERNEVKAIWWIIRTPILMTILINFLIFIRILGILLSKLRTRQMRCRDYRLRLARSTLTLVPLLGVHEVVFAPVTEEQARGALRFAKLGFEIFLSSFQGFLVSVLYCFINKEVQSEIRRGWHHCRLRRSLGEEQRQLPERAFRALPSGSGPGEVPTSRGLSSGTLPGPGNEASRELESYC

[3] = target: T3, Gastric inhibitory polypeptide receptor (Homo sapiens, UniProt P48546); assay: Antagonist activity at human GIPR expressed in CHO cells assessed as inhibition of glucagon-induced cAMP accumulation; assay type: functional, cell-based
T3 sequence (P48546 whole entry): T2 sequence (whole entry)

Glucagon receptor [4] = target: T1, Glucagon receptor; assay: Antagonist activity at human GCGR expressed in CHO cells assessed as inhibition of glucagon-induced cAMP accumulation; assay type: functional, cell-based
How it was run: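 Inhibition of glucagon-induced cAMP accumulation in CHO cells transfected with human GCGR; IC50 derived, n given where replicated.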

Mus musculus [5] = assay: Antidiabetic activity in transgenic mouse expressing human GCGR assessed as inhibition of glucagon-induced blood glucose excursion at 10 mg/kg, po administered 60 mins before glucagon challenge measured after 48 mins; assay type: functional, organism-based; set-up: dose 10 mg/kg
How it was run: (§1)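 hGCGR transgenic mice (only functional receptor is human GCGR), 9 per group, given compound orally, then glucagon 15 µg/kg IP 60 min later (one arm dosed 30 mpk three hours before challenge); blood glucose monitored at 12, 24, 36 and 48 min after glucagon.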

[6] = Blood clearance in po dosed mouse; assay type: ADME, organism-based
[7] = Half life in po dosed mouse; assay type: ADME, organism-based; settings: in vivo
Mus musculus [8] = assay: Dose normalized AUC in po dosed mouse; assay type: ADME, organism-based; settings: in vivo
Mus musculus [9] = assay: Antidiabetic activity in transgenic mouse expressing human GCGR assessed as inhibition of glucagon-induced blood glucose excursion at 30 mg/kg, po administered 60 mins before glucagon challenge measured after 48 mins; assay type: functional, organism-based; set-up: dose 30 mg/kg; how it was run: as §1

T1 sequence (P47871 whole entry): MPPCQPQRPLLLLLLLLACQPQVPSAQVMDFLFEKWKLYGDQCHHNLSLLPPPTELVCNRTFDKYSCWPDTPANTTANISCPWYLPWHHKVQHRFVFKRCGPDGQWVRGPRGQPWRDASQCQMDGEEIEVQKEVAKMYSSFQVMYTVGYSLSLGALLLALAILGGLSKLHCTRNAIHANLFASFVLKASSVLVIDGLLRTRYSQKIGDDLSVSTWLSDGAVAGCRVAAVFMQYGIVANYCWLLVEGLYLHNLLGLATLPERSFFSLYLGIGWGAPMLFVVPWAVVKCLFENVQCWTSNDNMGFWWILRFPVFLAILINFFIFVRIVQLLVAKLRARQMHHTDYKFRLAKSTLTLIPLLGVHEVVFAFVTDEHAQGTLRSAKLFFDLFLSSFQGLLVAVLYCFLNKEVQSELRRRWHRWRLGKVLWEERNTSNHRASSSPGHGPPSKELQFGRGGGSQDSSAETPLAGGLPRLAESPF

IC50 (Glucagon receptor [1]) [nM] | inhibition [2] [%] | IC50 [3] [µM] | SMILES | also measured
520 | 21 | – | CC(c1ccc(Cl)cc1)c1cc(-c2ccc(OC(F)(F)F)cc2)nn1Cc1ccc(C(=O)Nc2nn[nH]n2)cc1 (stereo unspecified) | –
250 | 46 | – | CC(c1ccc(C(=O)NCCC(=O)O)cc1)n1nc(-c2ccc(OC(F)(F)F)cc2)cc1-c1ccc(OC(F)(F)F)cc1 (stereo unspecified) | –
95 | 21 | – | O=C(O)CCNC(=O)c1ccc(Cn2nc(-c3ccc(OC(F)(F)F)cc3)cc2-c2cc(Cl)cc(Cl)c2)cc1 | IC50 (Glucagon receptor [4]): 230 nM
730 | 22 | – | CC(c1ccc(Cl)cc1)c1cc(-c2ccc(OC(F)(F)F)cc2)nn1Cc1ccc(C(=O)NCCC(=O)O)cc1 (stereo unspecified) | –
7200 | 9 | – | CN(CCC(=O)O)C(=O)c1ccc(Cn2nc(-c3ccc(OC(F)(F)F)cc3)cc2-c2ccc(OC(F)(F)F)cc2)cc1 | –
28 | – | > 25 | O=C(NC[C@@H](O)C(=O)O)c1ccc(Cn2nc(-c3cc(Cl)cc(Cl)c3)cc2-c2ccc(OC(F)(F)F)cc2)cc1 | –
2700 | 43 | – | CS(=O)(=O)c1ccc(-c2cc(-c3ccc(OC(F)(F)F)cc3)n(Cc3ccc(C(=O)NCCC(=O)O)cc3)n2)cc1 | –
3000 | -3 | – | O=C(O)CNC(=O)c1ccc(Cn2nc(-c3ccc(OC(F)(F)F)cc3)cc2-c2ccc(OC(F)(F)F)cc2)cc1 | IC50 (Glucagon receptor [4]): 1300 nM
430 | 20 | – | CC(c1ccc(Cl)cc1)c1cc(-c2ccc(OC(F)(F)F)cc2)n(Cc2ccc(C(=O)Nc3nn[nH]n3)cc2)n1 (stereo unspecified) | –
1200 | 31 | – | CS(=O)(=O)c1ccc(-c2cc(-c3ccc(OC(F)(F)F)cc3)nn2Cc2ccc(C(=O)NCCC(=O)O)cc2)cc1 | –
3800 | – | 2.8 | O=C(O)CCNC(=O)c1ccc(Cn2nc(-c3ccc(OC(F)(F)F)cc3)cc2C2CCCCC2)cc1 | –
1100 | 15 | – | O=C(O)CCCNC(=O)c1ccc(Cn2nc(-c3ccc(OC(F)(F)F)cc3)cc2-c2ccc(OC(F)(F)F)cc2)cc1 | –
2400 | 0 | – | CC(c1ccc(Cl)cc1)c1cc(-c2ccc(OC(F)(F)F)cc2)n(Cc2ccc(C(=O)NCCC(=O)O)cc2)n1 (stereo unspecified) | –
490 | – | – | O=C(O)CCNC(=O)c1ccc(Cn2nc(-c3ccc(OC(F)(F)F)cc3)cc2-c2ccc(OC(F)(F)F)cc2)cc1 | IC50 (Glucagon receptor [4]): 370 nM

Second part, the compound before the results:

SMILES | IC50 (Glucagon receptor [1]) [nM] | inhibition [2] [%] | IC50 [3] [µM] | also measured
O=C(O)CNC(=O)c1cccc(Cn2nc(-c3ccc(OC(F)(F)F)cc3)cc2-c2ccc(OC(F)(F)F)cc2)c1 | 2900 | 34 | – | –
CS(=O)(=O)c1ccc(-c2cc(-c3ccc(OC(F)(F)F)cc3)n(Cc3ccc(C(=O)Nc4nn[nH]n4)cc3)n2)cc1 | – | 45 | – | –
O=C(Nc1nnn[nH]1)c1ccc(Cc2cn(-c3ccc(OC(F)(F)F)cc3)nc2C2CCCCC2)cc1 | 5300 | – | > 10 | –
O=C(Nc1nn[nH]n1)c1ccc(Cc2cnn(-c3ccc(OC(F)(F)F)cc3)c2C2CCCCC2)cc1 | 16000 | – | > 20 | –
CC(C)(C)[C@H]1CC[C@H](N(Cc2ccc(C(=O)NCCC(=O)O)cc2)C(=O)Nc2ccc(OC(F)(F)F)cc2)CC1 | 21 | – | 1.3 | IC50 (Glucagon receptor [4]): 140 nM
O=C(NCc1nn[nH]n1)c1ccc(Cn2nc(-c3cc(Cl)cc(Cl)c3)cc2-c2ccc(OC(F)(F)F)cc2)cc1 | – | – | – | inhibition (Mus musculus [5]): inactive
CS(=O)(=O)c1ccc(-c2cc(-c3ccc(OC(F)(F)F)cc3)nn2Cc2ccc(C(=O)Nc3nnn[nH]3)cc2)cc1 | 220 | – | – | –
O=C(Nc1nn[nH]n1)c1ccc(Cc2cc(-c3ccc(OC(F)(F)F)cc3)n(C3CCCCC3)n2)cc1 | 2900 | 50 | – | –
CS(=O)(=O)c1ccc(-c2cc(-c3ccc(OC(F)(F)F)cc3)nn2Cc2ccc(C(=O)Nc3nn[nH]n3)cc2)cc1 | – | 36 | – | –
O=C(Nc1nn[nH]n1)c1cccc(Cn2nc(-c3ccc(OC(F)(F)F)cc3)cc2-c2ccc(OC(F)(F)F)cc2)c1 | 1100 | 2 | – | –
O=C(Nc1nn[nH]n1)c1ccc(Cn2nc(-c3ccc(OC(F)(F)F)cc3)cc2C2CCCCC2)cc1 | 120 | – | 2.1 | IC50 (Glucagon receptor [4]): 160 nM; CL/F [6]: 8.2 mL/min/kg; half-life [7]: 162 min; AUC (Mus musculus [8]): 1.5 µM·kg·h/mg
CC(C)(C)[C@H]1CC[C@H](N(Cc2ccc(C(=O)Nc3nn[nH]n3)cc2)C(=O)Nc2ccc(OC(F)(F)F)cc2)CC1 | 3.2 | – | 0.045 | IC50 (Glucagon receptor [4]): 46 nM
O=C(O)CCCNC(=O)c1cccc(Cn2nc(-c3ccc(OC(F)(F)F)cc3)cc2-c2ccc(OC(F)(F)F)cc2)c1 | 1100 | 49 | – | –
O=C(Nc1nnn[nH]1)c1ccc(Cn2nc(-c3cc(Cl)cc(Cl)c3)cc2-c2ccc(OC(F)(F)F)cc2)cc1 | 39 | – | 7.1 | IC50 (Glucagon receptor [4]): 44 nM
CC(c1ccc(C(=O)Nc2nnn[nH]2)cc1)n1nc(-c2ccc(OC(F)(F)F)cc2)cc1-c1ccc(OC(F)(F)F)cc1 (stereo unspecified) | 130 | – | 6 | –
O=C(Nc1nn[nH]n1)c1ccc(Cn2nc(-c3ccc(OC(F)(F)F)cc3)cc2-c2ccc(OC(F)(F)F)cc2)cc1 | 43 | 46 | – | IC50 (Glucagon receptor [4]): 47 nM; inhibition (Mus musculus [9]): Active; inhibition (Mus musculus [5]): Active
O=C(Nc1nn[nH]n1)c1ccc(Cn2nc(C3CCCCC3)cc2-c2ccc(OC(F)(F)F)cc2)cc1 | 810 | – | 0.91 | –
O=C(NCc1nnn[nH]1)c1ccc(Cn2nc(-c3cc(Cl)cc(Cl)c3)cc2-c2ccc(OC(F)(F)F)cc2)cc1 | 120 | – | > 10 | –
O=C(Nc1nn[nH]n1)c1ccc(Cc2cc(-c3ccc(OC(F)(F)F)cc3)nn2C2CCCCC2)cc1 | 4200 | 42 | – | –
O=C(O)CCNC(=O)c1cccc(Cn2nc(-c3ccc(OC(F)(F)F)cc3)cc2-c2ccc(OC(F)(F)F)cc2)c1 | 330 | 73 | – | –
CS(=O)(=O)c1ccc(-c2cc(-c3ccc(OC(F)(F)F)cc3)n(Cc3ccc(C(=O)Nc4nnn[nH]4)cc3)n2)cc1 | 570 | – | – | –
O=C(O)CCNC(=O)c1ccc(Cc2cc(-c3ccc(OC(F)(F)F)cc3)n(C3CCCCC3)n2)cc1 | 1700 | – | – | –
O=C(O)CCNC(=O)c1ccc(Cc2cn(-c3ccc(OC(F)(F)F)cc3)nc2C2CCCCC2)cc1 | 1200 | – | 7.4 | –
CC(C)(C)[C@H]1CC[C@H](c2cc(-c3ccc(OC(F)(F)F)cc3)nn2Cc2ccc(C(=O)NCCC(=O)O)cc2)CC1 | 480 | 6 | – | –
CC(C)(C)[C@H]1CC[C@H](c2cc(-c3ccc(OC(F)(F)F)cc3)nn2Cc2ccc(C(=O)Nc3nn[nH]n3)cc2)CC1 | – | – | – | inhibition (Mus musculus [9]): Active; inhibition (Mus musculus [5]): Active
O=C(O)CCNC(=O)c1ccc(Cc2cc(-c3ccc(OC(F)(F)F)cc3)nn2C2CCCCC2)cc1 | 2900 | 39 | – | –
O=C(Nc1nnn[nH]1)c1ccc(Cn2nc(-c3ccc(OC(F)(F)F)cc3)cc2-c2cc(Cl)cc(Cl)c2)cc1 | 36 | – | 3 | IC50 (Glucagon receptor [4]): 35 nM
CC(C)(C)[C@H]1CC[C@H](c2cc(-c3ccc(OC(F)(F)F)cc3)nn2Cc2ccc(C(=O)Nc3nnn[nH]3)cc2)CC1 | 63 | – | 5.7 | IC50 (Glucagon receptor [4]): 170 nM
O=C(Nc1nn[nH]n1)c1ccc(Cn2nc(-c3cc(Cl)cc(Cl)c3)cc2-c2ccc(OC(F)(F)F)cc2)cc1 | – | – | – | inhibition (Mus musculus [9]): Active; inhibition (Mus musculus [5]): inactive
O=C(O)CCNC(=O)c1ccc(Cc2cnn(-c3ccc(OC(F)(F)F)cc3)c2C2CCCCC2)cc1 | 7200 | – | > 25 | –
